The test system of experiment [1] is Plasmodium falciparum. As to the kind of experiment: In vitro inhibitory activity against Plasmodium falciparum as [3H]hypoxanthine (50 uL) incorporation at 37C. The format is functional, organism-based.
The test system of experiment [2] is Trypanosoma cruzi. Put plainly: In vitro growth inhibitory activity against Trypanosoma cruzi in rat L-6 cells upon incubation at 37 degrees C in 5% CO2 atmosphere for 4 days. It is filed as functional, organism-based. Conditions: L6, 96 h. The procedure, abridged: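 L-6 cells seeded at 2000 cells/well in RPMI 1640 with 10% FBS and 2 mM L-glutamine. After 24 h, 5000 T. cruzi Tulahuen C2C4 LacZ trypomastigotes added with serial drug dilutions, then 4 days at 37 °C, 5% CO2. CPRG/Nonidet substrate added and colour read at 540 nm after 2-4 h. IC50 from sigmoidal curve. Twice independently, in duplicate.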

For experiment [3], the system named is Trypanosoma brucei rhodesiense. As to the kind of experiment: Inhibitory constant against Trypanosoma brucei rhodesiense upon incubation with the compound at 37 degrees C under a 5% CO2 atmosphere for 72 hours. The format is functional, organism-based.
Experiment [4] addresses T1, dUTP pyrophosphatase (Plasmodium falciparum 3D7, UniProt Q8II92).
T1 sequence (Q8II92 whole entry): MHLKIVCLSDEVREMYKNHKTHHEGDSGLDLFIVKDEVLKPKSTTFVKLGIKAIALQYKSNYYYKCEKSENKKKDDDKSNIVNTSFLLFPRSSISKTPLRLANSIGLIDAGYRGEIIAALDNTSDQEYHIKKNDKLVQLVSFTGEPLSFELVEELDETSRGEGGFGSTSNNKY
As to the kind of experiment: Inhibitory constant against Plasmodium falciparum deoxyuridine 5'-triphosphate nucleotidohydrolase expressed in Escherichia coli BL21 (DE3) cells. The gist of the method: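 Recombinant PfdUTPase expressed in E. coli BL21(DE3) and purified by phosphocellulose and gel filtration to ~96% purity. Continuous stopped-flow assay following proton release with cresol red/bicine (50:2000 µM, 573 nm). Mix: 30 nM enzyme, 50 µM dUTP, 5 mM MgCl2, 2.5 mM DTT, 1.25 mg/mL BSA, 100 mM KCl. KMapp from integrated Michaelis-Menten fits, plotted against [I] to give Ki.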

Experiment [5] concerns L6. Put plainly: In vitro cytotoxicity aganist rat skeletal myoblasts (L-6 cells) after 72 hours. It is filed as functional, cell-based. The settings on record: L6, 72 h. The procedure, abridged:
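L-6 rat skeletal myoblasts seeded at 4 × 10^4 cells/mL in RPMI 1640 with 10% FBS and 2 mM L-glutamine. After 24 h, medium replaced with a serial drug dilution, then 72 h at 37 °C, 5% CO2. Alamar Blue added for a further 2-4 h. Fluorescence read at ex 536/em 588 nm. Run twice independently, in duplicate.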

For experiment [6], the target named is T2, dUTP pyrophosphatase (Plasmodium falciparum 3D7) (UniProt Q8II92).
T2 sequence (whole entry): T1 sequence (Q8II92 whole entry)
Put plainly: Selectivity index for Plasmodium falciparum deoxyuridine 5'-triphosphate nucleotidohydrolase defined as (Ki Human)/(Ki Plasmodium falciparum). The gist of the method:
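Ratio of human dUTPase Ki to P. falciparum dUTPase Ki. Both Ki values came from stopped-flow pH-indicator assays following dUTP hydrolysis, with Ki derived from the dependence of apparent KM on inhibitor concentration.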

The target of experiment [7] is T3, dUTP pyrophosphatase (Leishmania major, UniProt O15826).
T3 sequence (O15826 whole entry): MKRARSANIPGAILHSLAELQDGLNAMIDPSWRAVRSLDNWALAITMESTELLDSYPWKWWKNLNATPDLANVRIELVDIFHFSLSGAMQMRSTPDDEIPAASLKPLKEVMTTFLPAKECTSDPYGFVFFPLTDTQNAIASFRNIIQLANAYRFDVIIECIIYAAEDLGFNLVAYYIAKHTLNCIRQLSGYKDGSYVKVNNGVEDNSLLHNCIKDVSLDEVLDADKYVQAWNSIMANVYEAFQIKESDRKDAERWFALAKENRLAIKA
As to the kind of experiment: Inhibitory constant against Leishmania major deoxyuridine 5'-triphosphate nucleotidohydrolase.

For experiment [8], the target named is T4, Deoxyuridine 5'-triphosphate nucleotidohydrolase, mitochondrial (Homo sapiens, UniProt P33316).
T4 sequence (P33316 whole entry): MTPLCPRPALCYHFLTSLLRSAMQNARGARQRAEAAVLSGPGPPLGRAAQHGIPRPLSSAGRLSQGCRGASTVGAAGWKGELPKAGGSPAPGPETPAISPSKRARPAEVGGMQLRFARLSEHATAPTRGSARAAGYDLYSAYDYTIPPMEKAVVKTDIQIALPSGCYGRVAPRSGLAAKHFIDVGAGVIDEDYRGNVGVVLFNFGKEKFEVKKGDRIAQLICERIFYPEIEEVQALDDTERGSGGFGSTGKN
Put plainly: Inhibitory constant against human deoxyuridine 5'-triphosphate nucleotidohydrolase expressed in Escherichia coli BL21 (DE3) cells. The procedure, abridged:
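Human dUTPase expressed in E. coli BL21(DE3) and purified like the Plasmodium enzyme (phosphocellulose, then gel filtration). dUTP hydrolysis followed continuously by stopped-flow as pH-indicator absorbance (cresol red/bicine, 50:2000 µM, 573 nm). Apparent KM from integrated Michaelis-Menten fits at each inhibitor concentration; Ki from linear KMapp versus [I].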

Experiment [9] concerns Leishmania donovani. As to the kind of experiment: In vitro growth inhibitory activity against Leishmania donovani amastigotes at 37 degrees C under a 5% CO2 atmosphere for 96 hours. It is filed as functional, organism-based. The procedure, abridged: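 Mouse peritoneal macrophages in RPMI 1640 with 10% heat-inactivated FBS, infected after 24 h with L. donovani amastigotes at 3:1 (amastigote:macrophage). Free amastigotes washed out at 4 h. Next day, drug-containing medium added for 96 h at 37 °C, 5% CO2. Slides methanol-fixed and Giemsa-stained. Percentage of infected macrophages scored microscopically versus control; IC50 by linear regression. Twice independently, in duplicate.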

This passage reports IC50, Ki and SI results from ChEMBL document CHEMBL1140411, “Deoxyuridine triphosphate nucleotidohydrolase as a potential antiparasitic drug target” (J Med Chem, 2005).

As to `CC(C)(C)[Si](OCC1OC(n2ccc(=O)[nH]c2=O)CC1F)(c1ccccc1)c1ccccc1` (stereo unspecified), the IC50 in [1] is 8.8 µM; in experiment [2], 32 µM; in experiment [3] it was 29 µM; in [5] it was 16 µM. Moreover, the Ki in [4] is 89 µM; in experiment [7] it was > 1000 µM; in experiment [8], 808 µM. In addition, the SI in experiment [6] came to 9.1.

Consider `O=c1ccn(C2C=CC(COP(=O)(Oc3ccccc3)Oc3ccccc3)O2)c(=O)[nH]1` (stereo unspecified), for which the results for the IC50 in [1], in experiment [2] and in [3] were 54 µM, > 204 µM and 68 µM, respectively. Besides, the Ki was 99 µM in experiment [4], > 1000 µM in experiment [7] and > 1000 µM in [8]. Also, the SI in experiment [6] is > 10.

Regarding `NS(=O)(=O)OCC1C=CC(n2ccc(=O)[nH]c2=O)O1` (stereo unspecified), the IC50 in experiment [1] was 163 µM; in experiment [2] it was > 311 µM; in [3], > 311 µM. In addition, the Ki was 254 µM in experiment [4], > 1000 µM in experiment [7] and > 1000 µM in [8]. Moreover, the SI in [6] is > 4.

For `O=c1ccn(C2CC(O)C(CNC(c3ccccc3)(c3ccccc3)c3ccccc3)O2)c(=O)[nH]1` (stereo unspecified), the IC50 was 44 µM in experiment [2], 48 µM in [3] and 44 µM in [5]. Moreover, the Ki in experiment [4] turned out to be 0.2 µM; in experiment [7], 304 µM; in experiment [8] it was 46 µM. The same molecule yielded an SI in experiment [6] of 230.

As to `CC(C)(C)[Si](C)(C)OCC1OC(n2ccc(=O)[nH]c2=O)CC1F` (stereo unspecified), the IC50 in experiment [1] was > 14 µM; in [2], 37 µM; in experiment [3], 59 µM; in [9], > 87 µM. Besides, the Ki in experiment [4] is 628 µM; in experiment [7], > 1000 µM. For the same molecule, the SI in experiment [6] was > 1.6.

As for `CC(C)(C)[Si](C)(C)O[C@H]1C[C@H](n2ccc(=O)[nH]c2=O)O[C@@H]1COS(N)(=O)=O`, the IC50 in [1] is 40 µM; in experiment [2], 160 µM; in [3], 104 µM; in experiment [9], > 7 µM. For the same molecule, the Ki was 88 µM in experiment [4], > 1000 µM in [7] and 324 µM in [8]. For the same molecule, in [6], the SI was 3.7.

Regarding `O=c1ccn([C@H]2C=C[C@@H](CO)O2)c(=O)[nH]1`, the IC50 in experiment [1] came to 214 µM; in experiment [2], 170 µM; in experiment [3], 72 µM. Further, the Ki in experiment [4] is 298 µM; in experiment [7], > 1000 µM; in [8], > 1000 µM. For the same molecule, the SI in experiment [6] was > 3.

As to `CC(C)(C)[Si](OC[C@H]1O[C@@H](n2ccc(=O)[nH]c2=O)C[C@@H]1O)(c1ccccc1)c1ccccc1`, the IC50 in experiment [1] was found to be 6.6 µM; in experiment [2], 45 µM; in experiment [3] it was 3 µM; in [5] it was 23 µM. Also, in experiment [6], the SI came out at 192. Also, the Ki was > 1000 µM in [7] and 806 µM in [8].

Regarding `O=c1ccn([C@H]2C[C@H](O)[C@@H](CO[Si](c3ccccc3)(c3ccccc3)c3ccccc3)O2)c(=O)[nH]1`, the values for the IC50 in experiment [2] and in experiment [3] were 71 µM and 15 µM, respectively. Also, the SI in experiment [6] was found to be 325. Also, the figures for the Ki in [7] and in experiment [8] were > 1000 µM and 909 µM, respectively.

`O=C(NCC1OC(n2ccc(=O)[nH]c2=O)CC1O)C12CC3CC(CC(C3)C1)C2` (stereo unspecified): the IC50 in [1] was > 13 µM; in experiment [2], > 231 µM; in [3], > 231 µM. In addition, the Ki in [4] is 426 µM; in experiment [7], > 1000 µM; in experiment [8], > 1000 µM. The SI in experiment [6] was > 2.

Consider `CC(C)(C)[Si](C)(C)OCC1C=CC(n2ccc(=O)[nH]c2=O)O1` (stereo unspecified), for which the IC50 in experiment [1] was found to be 51 µM; in [2], 110 µM; in experiment [3] it was 73 µM. Besides, the Ki was 10 µM in experiment [4], > 1000 µM in [7] and 56.4 µM in experiment [8]. Besides, the SI in experiment [6] stood at 5.6.

Consider `O=c1ccn(C2CC(O)C(CNCc3ccccc3)O2)c(=O)[nH]1` (stereo unspecified), for which the figures for the IC50 in experiment [1], in experiment [2] and in experiment [3] were > 16 µM, > 83 µM and 17 µM, respectively. Also, the Ki was 111 µM in experiment [4], > 1000 µM in [7] and > 1000 µM in experiment [8]. The SI in experiment [6] was > 9.

As to `CC(C)(C)[Si](OCC1C=CC(n2ccc(=O)[nH]c2=O)O1)(c1ccccc1)c1ccccc1` (stereo unspecified), the IC50 in experiment [1] came out at 3 µM; in [2], 33 µM; in [3], 55 µM; in [5] it was 67 µM. Also, the SI in [6] is > 833. In experiment [7], the Ki was 178 µM.

Regarding `NS(=O)(=O)NC(=O)OC[C@H]1O[C@@H](n2ccc(=O)[nH]c2=O)C[C@@H]1O`, the IC50 was 20 µM in [1], > 194 µM in experiment [2], 90 µM in experiment [3] and > 65 µM in experiment [9]. In addition, the Ki in experiment [4] is 468 µM; in [7], 314 µM; in experiment [8], > 1000 µM. In experiment [6], the SI was > 2.

`O=c1ccn(C2C=CC(COC(c3ccccc3)(c3ccccc3)c3ccccc3)O2)c(=O)[nH]1` (stereo unspecified): the IC50 in experiment [1] was > 11 µM; in [2] it was 44 µM; in [3], 55 µM; in experiment [9], > 66 µM. Besides, the values for the Ki in experiment [4], in experiment [7] and in experiment [8] were 1.9 µM, 798 µM and 157 µM, respectively. Moreover, the SI in experiment [6] was 83.

For the molecule `O=c1ccn([C@H]2C[C@H](O)[C@@H](COC(c3ccccc3)(c3ccccc3)c3ccccc3)O2)c(=O)[nH]1`, the IC50 in experiment [2] is 306 µM; in experiment [3], 24 µM; in experiment [9], > 64 µM. Further, the SI in [6] is 10. Moreover, the Ki was > 1000 µM in experiment [7] and 18 µM in experiment [8].

As for `CCOP(=O)(CC(=O)NCC1OC(n2ccc(=O)[nH]c2=O)CC1O)OCC` (stereo unspecified), the IC50 in experiment [1] is 78 µM; in experiment [2] it was > 222 µM; in experiment [3], 41 µM; in experiment [9], 29 µM. For the same molecule, the Ki is 324 µM in experiment [4], > 1000 µM in [7] and > 1000 µM in [8]. Further, in experiment [6], the SI is > 3.

Regarding `CCCCCCCCCCCCCCCC(=O)OCC1C=CC(n2ccc(=O)[nH]c2=O)O1` (stereo unspecified), the IC50 in [1] was > 11 µM; in experiment [2], > 201 µM; in experiment [3], 113 µM; in experiment [9], > 67 µM. Further, the Ki in experiment [4] is 256 µM; in experiment [7] it was > 1000 µM; in experiment [8], 350 µM. The SI in experiment [6] came out at 1.4.

Turning to `CC(C)(C)[Si](C)(C)O[C@H]1C[C@H](n2ccc(=O)[nH]c2=O)O[C@@H]1COC(=O)NS(N)(=O)=O`, the IC50 in [1] is 37 µM; in experiment [2] it was > 152 µM; in [3], 12 µM; in [9], > 51 µM. The Ki in experiment [4] is 244 µM; in experiment [7], > 1000 µM; in experiment [8], > 1000 µM. Further, the SI in experiment [6] is > 4.
